Results as given in ChEMBL document CHEMBL1136721, “QSAR and classification of murine and human soluble epoxide hydrolase inhibition by urea-like compounds” (J Med Chem, 2003).

Columns and labels:
[1] = molecular target: T1, Bifunctional epoxide hydrolase 2 (Homo sapiens, UniProt P34913); assay: Inhibitory activity against human soluble epoxide hydrolase; N/A = could not be determined because of above the highest concentration (500 uM) of inhibitor tested.
T1 sequence (P34913 whole entry): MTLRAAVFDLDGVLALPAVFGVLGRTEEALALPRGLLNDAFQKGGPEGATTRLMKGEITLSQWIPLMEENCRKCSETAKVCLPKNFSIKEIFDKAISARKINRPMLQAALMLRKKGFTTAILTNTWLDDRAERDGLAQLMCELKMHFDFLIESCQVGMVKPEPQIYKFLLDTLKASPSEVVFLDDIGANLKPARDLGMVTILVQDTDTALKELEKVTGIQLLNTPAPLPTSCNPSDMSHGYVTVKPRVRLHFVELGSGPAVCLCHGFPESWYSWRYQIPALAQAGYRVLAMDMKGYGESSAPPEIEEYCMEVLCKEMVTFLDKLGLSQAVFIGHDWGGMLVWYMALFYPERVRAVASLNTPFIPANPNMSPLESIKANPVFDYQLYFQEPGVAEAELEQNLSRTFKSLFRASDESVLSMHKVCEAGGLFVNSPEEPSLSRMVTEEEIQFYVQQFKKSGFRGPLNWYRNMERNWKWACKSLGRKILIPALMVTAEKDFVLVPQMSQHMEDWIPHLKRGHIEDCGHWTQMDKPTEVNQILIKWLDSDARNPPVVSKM
How it was run: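 Recombinant human sEH made in baculovirus and affinity-purified (at least 97% pure, no detectable esterase or glutathione transferase activity). 0.20 µM enzyme preincubated with inhibitor for 5 min at 30 °C in pH 7.4 sodium phosphate buffer. Substrate: 40 µM racemic 4-nitrophenyl-trans-2,3-epoxy-3-phenylpropyl carbonate. 4-Nitrophenolate read at 405 nm over 1 min. Triplicate runs; top concentration 500 µM. IC50 by regression of at least five points, with at least two on each side in the linear region.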

[2] = molecular target: T2, Bifunctional epoxide hydrolase 2 (Mus musculus, UniProt P34914); assay: Inhibitory activity against murine soluble epoxide hydrolase; N/A = could not be determined because of above the highest concentration (500 uM) of inhibitor tested.
T2 sequence (P34914 whole entry): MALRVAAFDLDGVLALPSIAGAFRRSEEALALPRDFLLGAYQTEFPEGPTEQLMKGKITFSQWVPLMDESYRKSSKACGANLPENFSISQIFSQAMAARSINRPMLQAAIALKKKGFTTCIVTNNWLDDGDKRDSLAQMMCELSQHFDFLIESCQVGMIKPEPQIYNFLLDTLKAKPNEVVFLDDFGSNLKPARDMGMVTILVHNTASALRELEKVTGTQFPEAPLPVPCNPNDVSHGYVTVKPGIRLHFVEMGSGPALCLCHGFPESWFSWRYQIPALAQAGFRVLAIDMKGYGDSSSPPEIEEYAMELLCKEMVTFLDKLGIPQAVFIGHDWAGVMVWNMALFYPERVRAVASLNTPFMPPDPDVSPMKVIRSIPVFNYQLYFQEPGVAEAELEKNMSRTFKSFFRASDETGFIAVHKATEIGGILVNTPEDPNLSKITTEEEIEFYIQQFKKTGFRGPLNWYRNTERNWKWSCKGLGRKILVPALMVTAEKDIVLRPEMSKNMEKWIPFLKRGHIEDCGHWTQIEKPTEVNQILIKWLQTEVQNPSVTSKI
How it was run: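 Mouse sEH expressed in baculovirus and affinity-purified (at least 97% pure by SDS-PAGE, no esterase or glutathione transferase activity). 0.10 µM enzyme held with inhibitor 5 min at 30 °C in pH 7.4 sodium phosphate buffer. Then 40 µM racemic 4-nitrophenyl-trans-2,3-epoxy-3-phenylpropyl carbonate added; 4-nitrophenolate followed at 405 nm for 1 min. Done in triplicate up to 500 µM inhibitor. IC50 regressed from at least five points bracketing the midpoint.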

SMILES | IC50 [1] | IC50 [2]
CCCCCCNC(=O)NC | Not Active | 
CN(C)C(=O)N(CCCCCC(=O)O)c1ccc(Cl)c(Cl)c1 | Not Active | Not Active
